Data reported in ChEMBL document CHEMBL4270649 (Eur J Med Chem, 2018).
Active and inactive are the calls of the source. The calls are words filed in the database; no cut-off is given here.

Experiments:
[1] = biological target: T1, Serine/threonine-protein kinase 17A (Homo sapiens) (UniProt Q9UEE5); assay: Inhibition of full length human GST-tagged STK17A expressed in baculovirus expression system at 1.25 uM in presence of 100 uM ATP relative to control
T1 sequence (whole entry): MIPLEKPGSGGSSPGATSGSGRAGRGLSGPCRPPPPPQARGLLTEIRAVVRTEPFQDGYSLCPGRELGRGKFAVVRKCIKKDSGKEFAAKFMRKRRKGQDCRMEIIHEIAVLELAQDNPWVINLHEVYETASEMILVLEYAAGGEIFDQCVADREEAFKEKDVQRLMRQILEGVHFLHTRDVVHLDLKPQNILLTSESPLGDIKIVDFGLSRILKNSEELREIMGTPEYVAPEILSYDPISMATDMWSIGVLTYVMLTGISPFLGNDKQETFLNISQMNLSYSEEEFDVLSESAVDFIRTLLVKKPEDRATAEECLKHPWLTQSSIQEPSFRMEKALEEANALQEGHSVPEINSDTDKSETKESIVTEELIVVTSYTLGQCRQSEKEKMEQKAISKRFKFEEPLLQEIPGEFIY

[2] = biological target: Casein kinase I isoform delta (Homo sapiens) (UniProt P48730); assay: Inhibition of CK1delta (unknown origin) at 1.25 uM in presence of 100 uM ATP relative to control
[3] = biological target: T2, Dual specificity tyrosine-phosphorylation-regulated kinase 1A (Homo sapiens, UniProt Q13627); assay: Inhibition of recombinant human N-terminal His6-tagged DYRK1A expressed in Escherichia coli BL21(DE3) at 1.25 uM using KKISGRLSPIMTEQ-NH2 as substrate after 15 mins in presence of 15 uM [gamma32P]ATP by phosphor imaging analysis relative to control
[4] = Cytotoxicity against human HeLa cells assessed as cell viability at 1 uM after 3 days by XTT assay relative to control; assay type: cell-based; conditions: read-out: Activity
[5] = biological target: BDNF/NT-3 growth factors receptor (Homo sapiens) (UniProt Q16620); assay: Inhibition of human His-tagged TRK-B expressed in baculovirus expression system at 1.25 uM in presence of 100 uM ATP relative to control
[6] = biological target: SRSF protein kinase 1 (Homo sapiens) (UniProt Q96SB4); assay: Inhibition of full length human His-tagged SRPK1 expressed in baculovirus expression system at 1.25 uM in presence of 100 uM ATP relative to control
[7] = biological target: Cyclin-dependent kinase 5/CDK5 activator 1 (Homo sapiens) (UniProt Q00535+Q15078); assay: Inhibition of full length human GST/His-tagged CDK5/p25 expressed in baculovirus expression system at 1.25 uM in presence of 100 uM ATP by Z'-Lyte assay relative to control
[8] = biological target: Dual specificity protein kinase CLK2 (Homo sapiens) (UniProt P49760); assay: Inhibition of human GST-tagged CLK2 expressed in baculovirus expression system at 1.25 uM in presence of 100 uM ATP relative to control
[9] = biological target: T3, Dual specificity tyrosine-phosphorylation-regulated kinase 1B (Homo sapiens, UniProt Q9Y463); assay: Inhibition of full length recombinant human GST-tagged DYRK1B expressed in baculovirus expression system using KKISGRLSPIMTEQ-NH2 as substrate after 15 mins in presence of 15 uM [gamma32P]ATP by phosphor imaging analysis
[10] = biological target: T2, Dual specificity tyrosine-phosphorylation-regulated kinase 1A; assay: Inhibition of recombinant human N-terminal His6-tagged DYRK1A expressed in Escherichia coli BL21(DE3) using KKISGRLSPIMTEQ-NH2 as substrate after 15 mins in presence of 15 uM [gamma32P]ATP by phosphor imaging analysis
[11] = biological target: T2, Dual specificity tyrosine-phosphorylation-regulated kinase 1A; assay: Inhibition of DYRK1A in human HeLa cells harboring GFP-SF3b1-NT assessed as reduction in SF3b1 phosphorylation at T343 residue after 18 hrs by Western blot analysis; assay type: cell-based
[12] = Cytotoxicity against human HeLa cells assessed as cell viability at 10 uM after 3 days by XTT assay relative to control; assay type: cell-based; conditions: read-out: Activity
[13] = biological target: T4, Serine/threonine-protein kinase haspin (Homo sapiens, UniProt Q8TF76); assay: Inhibition of human GST-tagged haspin expressed in baculovirus expression system in presence of 100 uM ATP
T4 sequence (Q8TF76 whole entry): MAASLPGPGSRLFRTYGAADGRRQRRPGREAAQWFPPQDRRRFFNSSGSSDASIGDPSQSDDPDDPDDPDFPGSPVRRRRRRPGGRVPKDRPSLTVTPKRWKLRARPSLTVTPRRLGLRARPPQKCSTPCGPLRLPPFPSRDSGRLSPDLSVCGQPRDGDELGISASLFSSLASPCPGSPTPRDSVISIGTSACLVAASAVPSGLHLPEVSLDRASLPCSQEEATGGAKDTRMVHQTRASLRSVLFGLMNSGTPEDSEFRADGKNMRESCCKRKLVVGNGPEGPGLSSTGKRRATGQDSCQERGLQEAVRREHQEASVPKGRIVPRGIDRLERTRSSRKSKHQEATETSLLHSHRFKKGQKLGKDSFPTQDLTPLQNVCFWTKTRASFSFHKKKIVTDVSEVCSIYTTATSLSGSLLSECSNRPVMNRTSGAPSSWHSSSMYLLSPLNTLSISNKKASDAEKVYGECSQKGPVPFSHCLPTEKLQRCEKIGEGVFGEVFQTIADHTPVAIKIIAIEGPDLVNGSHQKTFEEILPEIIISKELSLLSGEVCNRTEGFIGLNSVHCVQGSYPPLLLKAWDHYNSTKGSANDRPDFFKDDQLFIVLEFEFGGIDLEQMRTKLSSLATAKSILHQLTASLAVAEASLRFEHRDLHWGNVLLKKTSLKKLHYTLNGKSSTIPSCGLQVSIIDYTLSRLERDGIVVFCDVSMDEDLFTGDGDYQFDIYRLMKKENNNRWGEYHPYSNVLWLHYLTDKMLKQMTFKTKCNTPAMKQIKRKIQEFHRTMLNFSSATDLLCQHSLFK

[14] = Half life in human liver S9 fraction at 0.3 uM in presence of NADP+/UDPGA by LC-MS/MS analysis; assay type: ADME, subcellular
In short: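 Compound was incubated with human S9 fraction and samples were taken at defined time points. Remaining parent was quantified by LC-MS/MS: ESI triple quadrupole, RP C18 column, water/acetonitrile with 0.1% TFA, 5–100% B over 7 min at 400 µL/min. Half-life was calculated from the remaining-parent data.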

[15] = Cytotoxicity against human HeLa cells assessed as cell viability at 3 uM after 3 days by XTT assay relative to control; assay type: cell-based; conditions: read-out: Activity
[16] = biological target: T4, Serine/threonine-protein kinase haspin; assay: Inhibition of human GST-tagged haspin expressed in baculovirus expression system at 1.25 uM in presence of 100 uM ATP relative to control
[17] = biological target: Homeodomain-interacting protein kinase 1 (Homo sapiens) (UniProt Q86Z02); assay: Inhibition of human GST-tagged HIPK1 expressed in baculovirus expression system at 1.25 uM in presence of 100 uM ATP relative to control
[18] = biological target: Myosin light chain kinase 2, skeletal/cardiac muscle (Homo sapiens) (UniProt Q9H1R3); assay: Inhibition of human full length GST-tagged MLCK2 expressed in baculovirus expression system at 1.25 uM in presence of 100 uM ATP relative to control
[19] = biological target: T3, Dual specificity tyrosine-phosphorylation-regulated kinase 1B; conditions: 0.25 h, read-out: INH
[20] = biological target: Dual specificity protein kinase CLK1 (Homo sapiens, UniProt P49759); assay: Inhibition of recombinant human GST-tagged CLK1 (129 to 484 residues) expressed in Escherichia coli using GRSRSRSRSRSRSRSR as substrate after 15 mins in presence of 15 uM [gamma32P]ATP by phosphor imaging analysis
[21] = biological target: Serine/threonine-protein kinase pim-1 (Homo sapiens) (UniProt P11309); assay: Inhibition of full length human His-tagged PIM1 expressed in baculovirus expression system at 1.25 uM in presence of 100 uM ATP relative to control
Sequence of Serine/threonine-protein kinase pim-1 (Homo sapiens) (P11309 whole entry, looked up): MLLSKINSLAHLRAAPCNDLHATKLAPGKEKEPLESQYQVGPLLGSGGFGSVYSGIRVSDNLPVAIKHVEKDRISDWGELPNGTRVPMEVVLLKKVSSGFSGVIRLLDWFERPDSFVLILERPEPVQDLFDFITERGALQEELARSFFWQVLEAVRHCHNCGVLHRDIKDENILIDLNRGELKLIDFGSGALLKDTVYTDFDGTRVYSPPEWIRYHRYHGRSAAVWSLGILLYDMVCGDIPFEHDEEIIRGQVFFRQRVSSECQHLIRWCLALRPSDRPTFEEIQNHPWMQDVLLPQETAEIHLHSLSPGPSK

T3 sequence (Q9Y463 whole entry): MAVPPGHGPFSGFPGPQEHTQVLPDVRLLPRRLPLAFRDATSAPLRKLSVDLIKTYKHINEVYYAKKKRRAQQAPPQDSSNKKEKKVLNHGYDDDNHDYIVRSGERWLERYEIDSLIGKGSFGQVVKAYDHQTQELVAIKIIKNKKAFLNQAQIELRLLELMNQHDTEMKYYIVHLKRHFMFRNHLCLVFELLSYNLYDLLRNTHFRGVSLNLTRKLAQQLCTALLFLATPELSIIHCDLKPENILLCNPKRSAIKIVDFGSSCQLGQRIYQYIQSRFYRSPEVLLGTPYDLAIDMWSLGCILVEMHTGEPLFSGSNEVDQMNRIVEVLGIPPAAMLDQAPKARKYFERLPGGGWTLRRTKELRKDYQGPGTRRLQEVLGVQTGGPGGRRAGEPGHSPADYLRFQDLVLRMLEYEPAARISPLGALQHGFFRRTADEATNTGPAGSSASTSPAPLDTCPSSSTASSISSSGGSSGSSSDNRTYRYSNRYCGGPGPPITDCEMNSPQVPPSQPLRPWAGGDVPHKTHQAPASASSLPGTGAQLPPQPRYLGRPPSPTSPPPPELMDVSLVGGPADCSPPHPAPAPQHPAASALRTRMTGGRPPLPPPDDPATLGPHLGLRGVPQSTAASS
Sequence of Homeodomain-interacting protein kinase 1 (Homo sapiens) (Q86Z02 whole entry, looked up): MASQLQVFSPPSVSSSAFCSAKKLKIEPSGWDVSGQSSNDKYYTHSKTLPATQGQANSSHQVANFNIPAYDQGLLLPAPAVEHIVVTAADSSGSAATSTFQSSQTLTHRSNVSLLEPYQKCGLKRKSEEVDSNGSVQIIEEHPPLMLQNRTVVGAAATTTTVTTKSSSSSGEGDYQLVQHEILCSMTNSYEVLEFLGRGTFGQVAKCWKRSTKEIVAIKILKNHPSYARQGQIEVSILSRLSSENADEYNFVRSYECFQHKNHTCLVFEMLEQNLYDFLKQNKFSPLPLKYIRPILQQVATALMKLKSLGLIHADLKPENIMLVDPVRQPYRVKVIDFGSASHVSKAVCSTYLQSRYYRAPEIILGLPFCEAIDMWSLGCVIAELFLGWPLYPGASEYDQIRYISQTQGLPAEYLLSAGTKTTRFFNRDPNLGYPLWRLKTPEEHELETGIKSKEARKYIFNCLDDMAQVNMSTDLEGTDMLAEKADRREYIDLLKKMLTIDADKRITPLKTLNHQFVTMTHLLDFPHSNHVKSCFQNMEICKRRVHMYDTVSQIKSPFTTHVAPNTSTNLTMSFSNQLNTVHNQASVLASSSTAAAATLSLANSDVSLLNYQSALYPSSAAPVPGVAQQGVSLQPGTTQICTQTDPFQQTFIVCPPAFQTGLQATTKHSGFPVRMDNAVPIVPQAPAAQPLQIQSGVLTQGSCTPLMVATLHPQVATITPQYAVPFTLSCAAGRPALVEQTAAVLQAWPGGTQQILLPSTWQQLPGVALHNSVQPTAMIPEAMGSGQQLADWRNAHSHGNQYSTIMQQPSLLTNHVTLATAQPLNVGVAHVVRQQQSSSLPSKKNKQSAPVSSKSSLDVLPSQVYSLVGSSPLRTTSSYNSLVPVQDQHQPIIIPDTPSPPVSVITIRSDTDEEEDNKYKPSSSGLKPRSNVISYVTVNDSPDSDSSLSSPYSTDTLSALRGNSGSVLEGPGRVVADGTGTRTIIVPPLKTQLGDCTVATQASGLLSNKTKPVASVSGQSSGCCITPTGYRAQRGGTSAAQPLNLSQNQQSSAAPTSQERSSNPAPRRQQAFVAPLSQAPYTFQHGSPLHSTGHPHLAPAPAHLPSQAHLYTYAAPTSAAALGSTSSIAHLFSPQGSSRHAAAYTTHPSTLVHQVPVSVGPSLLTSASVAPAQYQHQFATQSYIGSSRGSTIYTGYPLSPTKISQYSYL
Sequence of SRSF protein kinase 1 (Homo sapiens) (Q96SB4 whole entry): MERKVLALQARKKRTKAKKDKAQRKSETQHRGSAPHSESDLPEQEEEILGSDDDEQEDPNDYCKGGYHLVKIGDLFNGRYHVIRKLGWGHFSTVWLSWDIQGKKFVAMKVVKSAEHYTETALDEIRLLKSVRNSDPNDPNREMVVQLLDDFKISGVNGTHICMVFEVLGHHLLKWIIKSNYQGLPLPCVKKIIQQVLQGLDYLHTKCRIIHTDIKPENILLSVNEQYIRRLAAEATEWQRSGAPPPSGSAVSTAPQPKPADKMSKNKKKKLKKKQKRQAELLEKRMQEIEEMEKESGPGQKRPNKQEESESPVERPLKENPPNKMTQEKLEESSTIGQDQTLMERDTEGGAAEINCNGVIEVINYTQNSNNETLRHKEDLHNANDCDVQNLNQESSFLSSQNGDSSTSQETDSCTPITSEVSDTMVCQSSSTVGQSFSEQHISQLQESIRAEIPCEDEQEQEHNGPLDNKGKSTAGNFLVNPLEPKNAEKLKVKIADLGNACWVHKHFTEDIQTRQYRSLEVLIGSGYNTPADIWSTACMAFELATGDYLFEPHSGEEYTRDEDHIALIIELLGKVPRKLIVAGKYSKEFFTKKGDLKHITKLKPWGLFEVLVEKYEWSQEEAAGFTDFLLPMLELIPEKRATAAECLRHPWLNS
Sequence of Dual specificity protein kinase CLK1 (P49759 whole entry, the tested form may be a part): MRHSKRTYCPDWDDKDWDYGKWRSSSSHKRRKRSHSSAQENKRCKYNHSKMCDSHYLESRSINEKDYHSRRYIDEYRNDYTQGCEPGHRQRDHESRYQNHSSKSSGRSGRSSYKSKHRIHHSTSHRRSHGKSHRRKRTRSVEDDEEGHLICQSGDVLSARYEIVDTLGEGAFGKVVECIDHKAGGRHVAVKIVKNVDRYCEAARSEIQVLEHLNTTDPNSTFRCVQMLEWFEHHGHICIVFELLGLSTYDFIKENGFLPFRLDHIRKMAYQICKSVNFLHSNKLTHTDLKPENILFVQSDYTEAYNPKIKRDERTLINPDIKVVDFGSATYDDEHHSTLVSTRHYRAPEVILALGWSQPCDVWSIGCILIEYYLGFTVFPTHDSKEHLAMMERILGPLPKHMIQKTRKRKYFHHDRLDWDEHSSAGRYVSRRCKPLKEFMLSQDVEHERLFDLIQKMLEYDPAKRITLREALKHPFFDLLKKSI
Sequence of Myosin light chain kinase 2, skeletal/cardiac muscle (Homo sapiens) (Q9H1R3 whole entry): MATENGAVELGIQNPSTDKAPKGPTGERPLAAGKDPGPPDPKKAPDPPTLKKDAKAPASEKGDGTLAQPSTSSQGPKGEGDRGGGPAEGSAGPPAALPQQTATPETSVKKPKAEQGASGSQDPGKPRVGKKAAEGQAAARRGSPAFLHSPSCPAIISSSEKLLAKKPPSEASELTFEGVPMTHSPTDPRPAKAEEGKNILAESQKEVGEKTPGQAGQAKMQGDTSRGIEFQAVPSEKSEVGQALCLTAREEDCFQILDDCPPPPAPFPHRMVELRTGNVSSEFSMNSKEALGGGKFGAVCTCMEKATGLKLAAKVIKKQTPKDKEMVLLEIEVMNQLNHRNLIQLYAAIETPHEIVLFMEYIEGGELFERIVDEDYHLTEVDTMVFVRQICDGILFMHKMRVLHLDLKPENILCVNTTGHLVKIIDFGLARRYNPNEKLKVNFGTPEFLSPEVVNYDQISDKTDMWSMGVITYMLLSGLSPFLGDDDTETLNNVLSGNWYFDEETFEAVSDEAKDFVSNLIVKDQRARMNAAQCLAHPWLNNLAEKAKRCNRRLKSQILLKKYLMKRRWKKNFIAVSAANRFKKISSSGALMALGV
Sequence of Casein kinase I isoform delta (Homo sapiens) (P48730 whole entry, looked up, canonical isoform): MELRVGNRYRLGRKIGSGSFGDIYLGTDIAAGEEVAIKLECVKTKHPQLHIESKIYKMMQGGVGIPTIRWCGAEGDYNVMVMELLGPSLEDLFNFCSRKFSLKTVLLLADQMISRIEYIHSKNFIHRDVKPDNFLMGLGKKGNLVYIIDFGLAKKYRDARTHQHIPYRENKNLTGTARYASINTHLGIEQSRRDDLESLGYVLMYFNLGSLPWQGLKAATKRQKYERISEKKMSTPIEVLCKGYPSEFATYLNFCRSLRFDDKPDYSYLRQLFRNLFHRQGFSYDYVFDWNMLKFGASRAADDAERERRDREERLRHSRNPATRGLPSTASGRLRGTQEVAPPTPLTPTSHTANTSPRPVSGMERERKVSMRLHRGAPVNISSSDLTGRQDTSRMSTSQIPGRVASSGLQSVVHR
Sequence of Cyclin-dependent kinase 5/CDK5 activator 1 (Homo sapiens) (Q00535 whole entry): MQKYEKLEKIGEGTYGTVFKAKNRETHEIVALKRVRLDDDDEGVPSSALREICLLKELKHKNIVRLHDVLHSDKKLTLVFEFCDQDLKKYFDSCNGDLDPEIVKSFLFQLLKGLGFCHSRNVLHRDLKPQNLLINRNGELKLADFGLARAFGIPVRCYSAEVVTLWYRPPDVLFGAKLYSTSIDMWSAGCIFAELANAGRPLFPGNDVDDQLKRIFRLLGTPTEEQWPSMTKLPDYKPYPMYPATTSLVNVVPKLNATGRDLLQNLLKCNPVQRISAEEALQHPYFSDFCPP
Sequence of Cyclin-dependent kinase 5/CDK5 activator 1 (Homo sapiens) (Q15078 99-307 partner limits assumed): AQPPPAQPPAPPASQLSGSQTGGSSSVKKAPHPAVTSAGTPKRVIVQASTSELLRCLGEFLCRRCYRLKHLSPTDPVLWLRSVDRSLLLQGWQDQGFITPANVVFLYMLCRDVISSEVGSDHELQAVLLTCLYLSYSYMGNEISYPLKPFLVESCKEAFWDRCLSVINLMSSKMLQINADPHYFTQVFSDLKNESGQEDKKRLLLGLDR

Compound	IC50 [9] [nM]	inhibition at 0.25 µM [19] [%]	further results
O=C(Nc1cncc(-c2cc(-c3cccnc3)cs2)c1)C1CC1	72.9	40	inhibition [1]: 51.3%; inhibition [2]: 4%; inhibition [3]: 89%; viability at 72 h, 1 µM [4]: 99%; inhibition [5]: 8%; inhibition [6]: 2%; inhibition [7]: 1%; inhibition [8]: 21%; IC50 [10]: 3.2 nM; IC50 [11]: 43 nM; inhibition [11]: Dose-dependent effect; viability at 72 h, 10 µM [12]: 98%; IC50 [13]: 76.3 nM; half-life at 0.3 µM [14]: 2.4 h; viability at 72 h, 3 µM [15]: 102%; inhibition at 1.25 µM [16]: 72%; inhibition [17]: 1%; inhibition [18]: 12.1%; IC50 [20]: 270 nM; inhibition [21]: inactive
CN[C@@H]1C[C@H]2O[C@@](C)([C@@H]1OC)n1c3ccccc3c3c4c(c5c6ccccc6n2c5c31)C(=O)NC4 [STAUROSPORINE]	–	–	viability at 72 h, 1 µM [4]: 33%
O=C(Cc1nnn[nH]1)Nc1cncc(-c2cc(-c3cccnc3)cs2)c1	–	38.5	–
CS(=O)(=O)Nc1cncc(-c2cc(-c3cccnc3)cs2)c1	–	23.5	–
O=C(Nc1cncc(-c2cc(-c3cccnc3)cs2)c1)C1CCC1	219	81	–
CCCn1cc(-c2csc(-c3cncc(NC(=O)C4CC4)c3)c2)cn1	98.8	65.7	–
CC(=O)Nc1cncc(-c2cc(-c3cccnc3)cs2)c1	–	40.3	viability at 72 h, 1 µM [4]: 98%; viability at 72 h, 10 µM [12]: 83%; viability at 72 h, 3 µM [15]: 95%
CC(C)n1cc(-c2csc(-c3cncc(NC(=O)C4CC4)c3)c2)cn1	–	0.7	–
Cn1cc(-c2csc(-c3cncc(NC(=O)C4CC4)c3)c2)cn1	67.1	78.6	–
O=C(Nc1cncc(-c2cc(-c3cn[nH]c3)cs2)c1)C1CC1	138	58.1	half-life at 0.3 µM [14]: 2.45 h
O=C(Nc1cncc(-c2cccs2)c1)C1CC1	–	0	–
CCC(=O)Nc1cncc(-c2cc(-c3cccnc3)cs2)c1	–	49.3	–
O=C(CN1CCOCC1)Nc1cncc(-c2cc(-c3cccnc3)cs2)c1	–	13.9	–
CCn1cc(-c2csc(-c3cncc(NC(=O)C4CC4)c3)c2)cn1	–	57	–
CN(C(=O)C1CC1)c1cncc(-c2cc(-c3cccnc3)cs2)c1	–	0.9	–
O=C(CN1CCCCC1)Nc1cncc(-c2cc(-c3cccnc3)cs2)c1	–	51.8	–
O=C(Nc1cncc(-c2cc(-c3cccnc3)cs2)c1)C1CCCCC1	–	51	–
CC(C)(C)OC(=O)N1CCC(C(=O)Nc2cncc(-c3cc(-c4cccnc4)cs3)c2)C1 (stereo not given)	–	34.9	–
O=C(Nc1cncc(-c2cc(-c3cccnc3)cs2)c1)C1CCNC1 (stereo not given)	132	62.7	–
CCN(C(=O)C1CC1)c1cncc(-c2cc(-c3cccnc3)cs2)c1	–	14.6	–
